According to ChEMBL document CHEMBL3286377, “Microwave-assisted synthesis of C-8 aryl and heteroaryl inosines and determination of their inhibitory activities against Plasmodium falciparum purine nucleoside phosphorylase” (Eur J Med Chem, 2014):
Calls of active or inactive are those of the source. No cut-off for these calls is given here.

Columns and labels:
Coxsackievirus B4 = assay: Antiviral activity against Coxsackievirus B4 assessed as inhibition of virus-induced cytopathicity at 100 uM by cell-based assay; format: functional, organism-based
Summary of the method: (§1)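 Confluent HEL, Vero, HeLa or MDCK monolayers were infected with 100 CCID50 of virus in the presence of varying compound concentrations. Activity is expressed as EC50, the concentration that halves virus-induced cytopathicity.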

Human respirovirus 3 = assay: Antiviral activity against Parainfluenza virus 3 assessed as inhibition of virus-induced cytopathicity at 100 uM by cell-based assay; format: functional, organism-based; summary of the method: as §1
Influenza A virus = assay: Antiviral activity against Influenza A virus H1N1 assessed as inhibition of virus-induced cytopathicity at 100 uM by cell-based assay; format: functional, organism-based
Summary of the method: (§2)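 Inhibition of virus-induced cytopathicity in confluent cell monolayers (HEL, Vero, HeLa or MDCK cells), tested at varying compound concentrations with 100 µM the level assessed. Cytopathicity was scored once it was complete in untreated virus-infected controls. Activity is expressed as EC50, the concentration reducing virus-induced cytopathicity by 50%.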

Influenza A virus H3N2 = assay: Antiviral activity against Influenza A virus H3N2 assessed as inhibition of virus-induced cytopathicity at 100 uM by cell-based assay; format: functional, organism-based; summary of the method: as §2
[1] = test system: Mammalian orthoreovirus 1; assay: Antiviral activity against Reovirus 1 assessed as inhibition of virus-induced cytopathicity at 100 uM by cell-based assay; format: functional; summary of the method: as §1
Sindbis virus = assay: Antiviral activity against Sindbis virus assessed as inhibition of virus-induced cytopathicity at 100 uM by cell-based assay; format: functional, organism-based; summary of the method: as §1
Punta Toro virus = assay: Antiviral activity against Punta Toro virus assessed as inhibition of virus-induced cytopathicity at 100 uM by cell-based assay; format: functional, organism-based; summary of the method: as §1
Influenza B virus = assay: Antiviral activity against Influenza B virus assessed as inhibition of virus-induced cytopathicity at 100 uM by cell-based assay; format: functional, organism-based; summary of the method: as §2
CCRF-CEM = assay: Cytotoxicity against human CEM cells up to 100 uM; format: cell-based
HEL = assay: Cytotoxicity against HEL up to 100 uM; format: cell-based; conditions: human
HeLa = assay: Cytotoxicity against human HeLa cells up to 100 uM; format: cell-based
Vero = assay: Cytotoxicity against African green monkey Vero cells up to 100 uM; format: cell-based; conditions: chlorocebus sabaeus
MDCK = assay: Cytotoxicity against MDCK cells up to 100 uM; format: cell-based, Canis lupus familiaris; conditions: dog
Plasmodium falciparum [2] = assay: Inhibition of Plasmodium falciparum PNP expressed in Escherichia coli BL21(DE3) using inosine as substrate at 200 uM by spectrophotometric analysis
[3] = Hydrolytic stability of the compound in citrate buffer at 50 uM at pH 5 up to 24 hrs by HPLC analysis; format: physicochemical; conditions: pH 5, 24 h
Summary of the method: (§3)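 A 5 mM DMSO stock was diluted to 50 µM final in phosphate (pH 7.4), citrate (pH 5.0) or trifluoroacetate (pH 1.2) buffer and incubated at 37 °C. Aliquots taken at 0, 0.5, 1, 4 and 24 h were analysed by reverse-phase HPLC. The mobile phase ran from 10 to 100% acetonitrile against water with 0.05% TFA over 20 min, at 1.0 mL/min.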

[4] = Hydrolytic stability of the compound in phosphate buffer at 50 uM at pH 7.4 up to 24 hrs by HPLC analysis; format: physicochemical; conditions: pH 7.4, 24 h; summary of the method: as §3
[5] = Half life of the compound in trifluoroacetate buffer at 50 uM at pH 1.2 by HPLC analysis; format: physicochemical; summary of the method: as §3
Human alphaherpesvirus 1 [6] = assay: Antiviral activity against Herpes simplex virus type 1 KOS assessed as inhibition of virus-induced cytopathicity at 100 uM by cell-based assay; format: functional, organism-based; summary of the method: as §1
Human alphaherpesvirus 1 [7] = assay: Antiviral activity against thymidine kinase-deficient ACV-resistant Herpes simplex virus type 1 KOS assessed as inhibition of virus-induced cytopathicity at 100 uM by cell-based assay; format: functional, organism-based
Summary of the method: (§4)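 Confluent HEL, Vero, HeLa or MDCK monolayers were infected with 100 CCID50 of virus in the presence of varying compound concentrations, with 100 µM the level assessed. Cytopathic effect was recorded once it was complete in untreated infected controls. EC50 is the concentration reducing virus-induced cytopathicity by 50%.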

Human alphaherpesvirus 2 [8] = assay: Antiviral activity against Herpes simplex virus type 2 Lyons assessed as inhibition of virus-induced cytopathicity at 100 uM by cell-based assay; format: functional, organism-based; summary of the method: as §1
Human alphaherpesvirus 2 [9] = assay: Antiviral activity against Herpes simplex virus type 2 G assessed as inhibition of virus-induced cytopathicity at 100 uM by cell-based assay; format: functional, organism-based; conditions: strain G; summary of the method: as §1
Vaccinia virus = assay: Antiviral activity against Vaccinia virus Lederle assessed as inhibition of virus-induced cytopathicity at 100 uM by cell-based assay; format: functional, organism-based; conditions: Orthopoxvirus vaccinia; summary of the method: as §4
[10] = test system: Respiratory syncytial virus; assay: Antiviral activity against Respiratory syncytial virus Long assessed as inhibition of virus-induced cytopathicity at 100 uM by cell-based assay; format: functional, organism-based; summary of the method: as §1
[11] = test system: Vesicular stomatitis virus; assay: Antiviral activity against Vesicular stomatitis virus assessed as inhibition of virus-induced cytopathicity at 100 uM by cell-based assay; format: functional, organism-based; summary of the method: as §4
[12] = Inhibition of Plasmodium falciparum PNP expressed in Escherichia coli BL21(DE3) using inosine as substrate by spectrophotometric analysis; conditions: read-out: Ki
Summary of the method: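 Recombinant PfPNP (His-vector, E. coli BL21(DE3), 1 mM IPTG, 37 °C, 4 h) was assayed at 25 nM. The mix held 50 mM KH2PO4 pH 7.5, 60 mU xanthine oxidase and 25 µM inosine, at 25 °C. Uric acid formation was followed at 293 nm. Rates were measured at five or more inhibitor concentrations.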

[13] = target: T1, Purine nucleoside phosphorylase (Homo sapiens) (UniProt P00491); assay: Inhibition of human PNP-mediated inosine hydrolysis assessed as residual activity at 250 uM after 1 hr by RP-HPLC analysis relative to control
T1 sequence (whole entry): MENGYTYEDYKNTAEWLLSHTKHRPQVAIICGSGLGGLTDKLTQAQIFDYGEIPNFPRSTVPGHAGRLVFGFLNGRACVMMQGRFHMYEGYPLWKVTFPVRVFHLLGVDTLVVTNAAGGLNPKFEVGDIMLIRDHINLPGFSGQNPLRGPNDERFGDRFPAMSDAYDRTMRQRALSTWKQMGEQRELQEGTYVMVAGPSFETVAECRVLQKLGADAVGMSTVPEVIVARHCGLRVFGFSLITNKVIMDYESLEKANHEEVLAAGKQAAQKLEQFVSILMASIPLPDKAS
Summary of the method: (§5)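 Enzyme levels were 20 nM for E. coli and M. hyorhinis PNP and 6 nM for human PNP, in buffer of 50 mM MOPS, 0.2 mM EDTA and 200 mM potassium phosphate, pH 6.5, at 37 °C. Compound (250 µM) and inosine (100 µM) were incubated 60 min. Conversion to hypoxanthine was measured by RP-18 HPLC using an NaH2PO4/heptanesulfonate (pH 3.2) to acetonitrile gradient.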

Escherichia coli = assay: Inhibition of Escherichia coli PNP-mediated inosine hydrolysis assessed as residual activity at 250 uM after 1 hr by RP-HPLC analysis relative to control; summary of the method: as §5
Mesomycoplasma hyorhinis = assay: Inhibition of Mycoplasma hyorhinis PNP-mediated inosine hydrolysis assessed as residual activity at 250 uM after 1 hr by RP-HPLC analysis relative to control; summary of the method: as §5
Plasmodium falciparum [14] = assay: Antiplasmodial activity against chloroquine-sensitive Plasmodium falciparum 3D7 assessed as growth inhibition at 25 uM; format: functional, organism-based
Summary of the method: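 Intraerythrocytic-stage growth assay against the chloroquine-sensitive P. falciparum 3D7 strain. Compounds were tested at a single level of 25 µM, with chloroquine run in the same assay as reference.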

Question: Which results are given for `O=c1[nH]cnc2c1nc(-c1cccnc1)n2[C@@H]1O[C@H](CO)[C@@H](O)[C@H]1O`?
Answer: Activity (Coxsackievirus B4): inactive; Activity (Human respirovirus 3): inactive; Activity (Influenza A virus): inactive; Activity (Influenza A virus H3N2): inactive; Activity [1]: inactive; Activity (Sindbis virus): inactive; Activity (Punta Toro virus): inactive; Activity (Influenza B virus): inactive; Activity (CCRF-CEM): Non-toxic; Activity (HEL): Non-toxic; Activity (HeLa): Non-toxic; Activity (Vero): Non-toxic; Activity (MDCK): Non-toxic; inhibition (Plasmodium falciparum [2]): inactive; Stability [3]: Stable; Stability [4]: Stable; half-life at 50 µM [5]: 15 h; Activity (Human alphaherpesvirus 1 [6]): inactive; Activity (Human alphaherpesvirus 1 [7]): inactive; Activity (Human alphaherpesvirus 2 [8]): inactive; Activity (Human alphaherpesvirus 2 [9]): inactive; Activity (Vaccinia virus): inactive; Activity [10]: inactive; Activity [11]: inactive

Question: What does the source list for `COc1ccc(-c2nc3c(=O)[nH]cnc3n2[C@@H]2O[C@H](CO)[C@@H](O)[C@H]2O)cc1`?
Answer: Activity (Coxsackievirus B4): inactive; Activity (Human respirovirus 3): inactive; Activity (Influenza A virus): inactive; Activity (Influenza A virus H3N2): inactive; Activity [1]: inactive; Activity (Sindbis virus): inactive; Activity (Punta Toro virus): inactive; Activity (Influenza B virus): inactive; Activity (CCRF-CEM): Non-toxic; Activity (HEL): Non-toxic; Activity (HeLa): Non-toxic; Activity (Vero): Non-toxic; Activity (MDCK): Non-toxic; inhibition (Plasmodium falciparum [2]): inactive; Stability [3]: Stable; Stability [4]: Stable; half-life at 50 µM [5]: 5 h; Activity (Human alphaherpesvirus 1 [6]): inactive; Activity (Human alphaherpesvirus 1 [7]): inactive; Activity (Human alphaherpesvirus 2 [8]): inactive; Activity (Human alphaherpesvirus 2 [9]): inactive; Activity (Vaccinia virus): inactive; Activity [10]: inactive; Activity [11]: inactive

Question: Which Activity (Coxsackievirus B4) does the source give for `O=c1[nH]cnc2c1nc(-c1cccc(C(F)(F)F)c1)n2[C@@H]1O[C@H](CO)[C@@H](O)[C@H]1O` here?
Answer: inactive

Question: What about the Activity (Human respirovirus 3) of the same compound?
Answer: inactive

Question: And the Activity (Influenza A virus)?
Answer: inactive

Question: And the Activity (Influenza A virus H3N2)?
Answer: inactive

Question: And the Activity [1]?
Answer: inactive

Question: What about the Activity (Sindbis virus) of the same compound?
Answer: inactive

Question: What about the Activity (Punta Toro virus) of the same compound?
Answer: inactive

Question: What about the Activity (Influenza B virus) of the same compound?
Answer: inactive

Question: What about the Activity (CCRF-CEM) of the same compound?
Answer: Non-toxic

Question: And the Activity (HEL)?
Answer: Non-toxic

Question: And the Activity (HeLa)?
Answer: Non-toxic

Question: What about the Activity (Vero) of the same compound?
Answer: Non-toxic

Question: What about the Activity (MDCK) of the same compound?
Answer: Non-toxic

Question: What about the Ki [12] of the same compound?
Answer: 5.33 µM

Question: And the Activity [13]?
Answer: 96%

Question: What about the Activity (Escherichia coli) of the same compound?
Answer: 96%

Question: And the Activity (Mesomycoplasma hyorhinis)?
Answer: 96%

Question: And the “growth inhibition (GI)” value (Plasmodium falciparum [14])?
Answer: inactive

Question: What about the Stability [3] of the same compound?
Answer: Stable

Question: And the Stability [4]?
Answer: Stable

Question: And the half-life at 50 µM [5]?
Answer: 5 h

Question: And the Activity (Human alphaherpesvirus 1 [6])?
Answer: inactive

Question: And the Activity (Human alphaherpesvirus 1 [7])?
Answer: inactive

Question: And the Activity (Human alphaherpesvirus 2 [8])?
Answer: inactive

Question: What about the Activity (Human alphaherpesvirus 2 [9]) of the same compound?
Answer: inactive

Question: What about the Activity (Vaccinia virus) of the same compound?
Answer: inactive

Question: And the Activity [10]?
Answer: inactive

Question: What about the Activity [11] of the same compound?
Answer: inactive
